Laboratory results as given in ChEMBL document CHEMBL4715807, “Development of Small Molecules with a Noncanonical Binding Mode to HIV-1 Trans Activation Response (TAR) RNA” (J Med Chem, 2016).
Calls of active or inactive are those of the source. The rule behind the calls is not given here.

Experiments:
[1] = Binding affinity to HIV1 TAR by FRET based Tat/TAR displacement assay; design: species or system Human immunodeficiency virus 1
Outline: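 Unlabeled TAR (100 nM) with 16-mer Tat peptide (N-terminal FAM, C-terminal TAMRA; 12 nM) in 50 mM Tris pH 7.4, 20 mM KCl, 0.01% Triton X-100, 5% DMSO; compound added and incubated 30 min at room temperature with rocking. Read at ex 485/em 590 nm. Controls: complex alone for 0% inhibition, peptide alone for 100%.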

[2] = Binding affinity to HIV1 23-2AP TAR by 2-AP based fluorescence assay; design: species or system Human immunodeficiency virus 1; conditions: read-out: Kd(app)
Outline: (§1)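 2-AP-labelled TAR hairpin (U23 or U25 replaced) annealed at 95 °C 3 min, cooled ≥30 min, used at 1 μM in PBS pH 7.4 with compound added from DMSO, 30 min at room temperature with rocking. Fluorescence read at ex 310/em 365 nm, compound fluorescence subtracted, normalized to free RNA. Apparent Kd from nonlinear fit; highest concentration 400 μM; triplicates, ± SD.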

[3] = Binding affinity to HIV1 25-2AP TAR by 2-AP based fluorescence assay; design: species or system Human immunodeficiency virus 1; conditions: read-out: Kd(app); outline: as §1
[4] = test system: Human immunodeficiency virus 1; test: Binding affinity to HIV-1 TAR RNA 5'-UTR assessed as decrease in 1M7 reactivity for residue U25 within TAR bulge and U31, G33 and A35 within apical loop by SHAPE analysis
Outline: (§2)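 RNA (5 pmol) heated to 90 °C 3 min, slowly cooled to 4 °C, in 50 mM Tris-HCl pH 8.0, 100 mM NaCl, 5 mM MgCl2, then 37 °C for 15 min. Ligand added to final 5 or 0.5 μM, 10 min at room temperature. 1M7 at final 3.5 mM (DMSO alone for control), 37 °C 5 min. Primer extension with SuperScript III, capillary electrophoresis; control peak areas subtracted.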

[5] = test system: Human immunodeficiency virus 1; test: Binding affinity to HIV1 TAR assessed as induction of chemical shift perturbations of TAR residues by NMR analysis
Outline: (§3)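 NMR buffer: 20 mM d19-Bis-Tris pH 6.5, 10 mM NaCl, DSA reference, in D2O or 95% H2O/5% D2O. Ligand stocks 10 mM in d6-DMSO; free-ligand samples […], final DMSO 15%. RNA heated 90 °C 4 min, snap-cooled at −20 °C. 1D 1H with excitation sculpting; ligand line broadening with 10 μM TAR; TOCSY shift perturbations.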

[6] = test system: Human immunodeficiency virus 1; test: Effect on global topology of HIV-1 RNA 5'-UTR by SHAPE analysis; outline: as §2
[7] = test system: Human immunodeficiency virus 1; test: Binding affinity to HIV1 TAR by NMR analysis; outline: as §3
[8] = test system: Human immunodeficiency virus 1; test: Binding affinity to HIV1 TAR by TOCSY NMR analysis; outline: as §3
[9] = test system: Human immunodeficiency virus 1; test: Binding affinity to HIV-1 TAR RNA 5'-UTR assessed as induction of chemical reactivity by SHAPE analysis; outline: as §2
[10] = test system: Human immunodeficiency virus 1; test: Binding affinity to HIV-1 TAR RNA 5'-UTR assessed as 1M7 reactivity reduction throughout TAR with residues U13-14, C19, and G32 by SHAPE analysis; outline: as §2

Row | IC50 [1] [µM] | Kd [2] [µM] | Kd [3] [µM] | Activity [4] | Activity [5] | Activity [6] | Activity [7] | Activity [8] | Activity [9] | Activity [10] | SMILES
1 | > 400 | > 400 | > 400 |  |  |  |  |  |  |  | Cc1ccc2c(N)c(S(=O)(=O)Nc3cccc(C(F)(F)F)c3)sc2n1
2 | 87 | 84.1 | 75.3 |  |  |  |  |  |  |  | Cc1ccc2c(N)c(C(=O)Nc3ccc(C(F)(F)F)cc3)sc2n1
3 | > 400 | > 400 | > 400 |  |  |  |  |  |  |  | Cc1ccc2cc(C(=O)Nc3cccc(C(F)(F)F)c3)sc2n1
4 | 45.1 | 46 | 47.7 |  |  |  |  |  |  |  | Cc1ccc2c(N)c(-c3nc(-c4cccc(C(F)(F)F)c4)no3)sc2n1
5 | > 400 | 55.4 | 48.5 |  |  |  |  |  |  |  | Cc1cnc2sc(C(=O)Nc3cccc(C(F)(F)F)c3)c(N)c2c1
6 | 40.1 | 75 | 49.1 |  |  | inactive |  |  | Active | Active | Cc1ccc2c(N)c(-c3nnc(-c4cccc(C(F)(F)F)c4)o3)sc2n1
7 | > 400 | 94.1 | 66.5 |  |  |  |  |  |  |  | Cc1ccnc2sc(C(=O)Nc3cccc(C(F)(F)F)c3)c(N)c12
8 | > 400 | 54.1 | 47.7 |  |  |  |  |  |  |  | Cc1ccc2c(N)c(C(=O)Nc3cccc(C(F)(F)F)c3)sc2n1
9 | > 400 | 107 | 43.3 |  |  |  |  |  |  |  | CC(C)c1ccc2c(N)c(C(=O)Nc3cccc(C(F)(F)F)c3)sc2n1
10 | > 400 | 69.4 | 66.4 |  |  |  |  |  |  |  | Cc1ccc2c(N)c(C(=O)NCc3cccc(C(F)(F)F)c3)sc2n1
11 | 90.4 | > 400 | 90.1 |  |  |  |  |  |  |  | Cc1ccc2c(N)c(C(=O)Nc3ccccc3C(F)(F)F)sc2n1

Further lines, the molecule ahead of its results:

Row | SMILES | IC50 [1] [µM] | Kd [2] [µM] | Kd [3] [µM] | Activity [4] | Activity [5] | Activity [6] | Activity [7] | Activity [8] | Activity [9] | Activity [10]
12 | Cc1ccc2c(N)c(C(=O)Nc3cccnc3)sc2n1 | > 400 | 89.5 | 68 |  |  |  |  |  |  | 
13 | Cc1ccc2c(N)c(C(=O)Nc3ccncc3)sc2n1 | > 400 | 51.1 | 40 | Active | Dose-dependent effect | inactive | Active | Active | Active | 
14 | Cc1ccc2c(N)c(S(=O)(=O)Nc3cccc(F)c3)sc2n1 | > 400 | > 400 | > 400 |  |  |  | inactive |  |  | 
15 | Cc1ccc2c(N)c(-c3nnc(-c4ccccc4)o3)sc2n1 | > 300 | 56.9 | 44.6 |  |  |  |  |  |  | 
16 | Cc1ccc2c(N)c(-c3nnc(-c4cccc(Cl)c4)o3)sc2n1 | > 400 | 45.6 | 42.5 |  |  |  |  |  |  | 
17 | Cc1ccc2c(N)c(C(=O)Nc3ccccn3)sc2n1 | > 400 | 64.3 | 50.3 |  |  |  |  |  |  | 
18 | Cc1ccc2c(n1)sc1c(=O)n(-c3cccc(C(F)(F)F)c3)c(=O)[nH]c12 | > 400 | > 400 | > 400 |  |  |  |  |  |  | 
19 | Nc1c(-c2nnc(-c3cccc(C(F)(F)F)c3)o2)sc2ncccc12 | 37.6 | 44.1 | 50.2 |  |  |  |  |  |  | 
